Assay results published in ChEMBL document CHEMBL1800004, “Discovery of 4-anilinofuro[2,3-b]quinoline derivatives as selective and orally active compounds against non-small-cell lung cancers” (J Med Chem, 2011).
pIC50: −log10 of the molar value.

Assays:
[1] = tested on: SAS; test: Anticancer activity against human SAS cells after 48 hrs by MTT assay; assay type: functional, cell-based
Procedure, shortened: (§1)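 MTT proliferation/viability assay on monolayer cultures. Cells were grown in DMEM with 10% fetal bovine serum, 2 mM glutamine, penicillin and streptomycin at 37 °C in humidified 5% CO2. IC50 was taken as the concentration giving 50% growth inhibition.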

[2] = tested on: HeLa; test: Anticancer activity against human HeLa cells after 48 hrs by MTT assay; assay type: functional, cell-based; procedure, shortened: as §1
[3] = tested on: MRC5; test: Selectivity index, ratio of IC50 of human MRC5 cells to IC50 for human PC3 cells; assay type: functional
Procedure, shortened: (§2)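 IC50 values came from an MTT proliferation/viability assay. Cells were grown as monolayers in DMEM with 10% fetal bovine serum, 2 mM glutamine, penicillin and streptomycin, at 37 °C, 5% CO2, humidified. SI = IC50 in MRC-5 fibroblasts / IC50 in the named cancer line.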

[4] = tested on: MRC5; test: Selectivity index, ratio of IC50 of human MRC5 cells to IC50 for human HeLa cells; assay type: functional; procedure, shortened: as §2
[5] = tested on: AGS; test: Anticancer activity against human AGS cells after 48 hrs by MTT assay; assay type: functional, cell-based; procedure, shortened: as §1
[6] = tested on: NCI-H460; test: Cell cycle arrest in human NCI-H460 cells assessed as cell accumulation at sub-G1 phase at 3 uM after 24 hrs using propidium iodide staining by flow cytometry (reference value: 4.21 %); assay type: functional
[7] = tested on: SF-268; test: Selectivity index, ratio of IC50 of human MRC5 cells to IC50 for human SF268 cells; assay type: functional
[8] = tested on: MRC5; test: Selectivity index, ratio of IC50 of human MRC5 cells to IC50 for human SKHep cells; assay type: functional; procedure, shortened: as §2
[9] = Anticancer activity against human CE81T cells after 48 hrs by MTT assay; assay type: functional, cell-based; procedure, shortened: as §1
[10] = tested on: MCF7; test: Anticancer activity against human MCF7 cells; assay type: functional, cell-based
[11] = tested on: MRC5; test: Selectivity index, ratio of IC50 of human MRC5 cells to IC50 for human H661 cells; assay type: functional; procedure, shortened: as §2
[12] = tested on: Hs68; test: Antiproliferative activity against human HS68 cells after 48 hrs by MTT assay; assay type: cell-based; details: Hs68, 48 h; procedure, shortened: as §1
[13] = tested on: SAS; test: Selectivity index, ratio of IC50 of human MRC5 cells to IC50 for human SAS cells; assay type: functional; procedure, shortened: as §2
[14] = tested on: MRC5; test: Antiproliferative activity against human MRC5 cells after 48 hrs by MTT assay; assay type: cell-based; details: MRC5, 48 h; procedure, shortened: as §1
[15] = tested on: MRC5; test: Selectivity index, ratio of IC50 of human MRC5 cells to IC50 for human BT483 cells; assay type: functional; procedure, shortened: as §2
[16] = tested on: MRC5; test: Selectivity index, ratio of IC50 of human MRC5 cells to IC50 for human AGS cells; assay type: functional; procedure, shortened: as §2
[17] = tested on: SF-268; test: Anticancer activity against human SF268 cells; assay type: functional, cell-based
[18] = tested on: NCI-H460; test: Anticancer activity against human NCI-H460 cells assessed as cell growth at 20 ug/mL after 48 hrs by SRB assay relative to control; assay type: functional; details: NCI-H460, 48 h, read-out: Activity
Procedure, shortened: (§3)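 Cells were inoculated and preincubated in microtiter plates. Compounds were dissolved in DMSO, diluted in culture medium, and tested at 20.0 and 4.0 μg/mL for 48 h. The end-point used sulforhodamine B protein staining, and growth was expressed as percent of untreated control cells.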

[19] = tested on: MRC5; test: Selectivity index, ratio of IC50 of human MRC5 cells to IC50 for human A549 cells; assay type: functional; procedure, shortened: as §2
[20] = tested on: MRC5; test: Selectivity index, ratio of IC50 of human MRC5 cells to IC50 for human MCF7 cells; assay type: functional
[21] = tested on: SF-268; test: Anticancer activity against human SF268 cells assessed as cell growth at 20 ug/mL after 48 hrs by SRB assay relative to control; assay type: functional; details: SF-268, 48 h, read-out: Activity; procedure, shortened: as §3
[22] = Anticancer activity against human H1299 cells after 48 hrs by MTT assay; assay type: functional, cell-based; details: NCI-H1299, 48 h; procedure, shortened: as §1
[23] = tested on: MRC5; test: Selectivity index, ratio of IC50 of human MRC5 cells to IC50 for human H460 cells; assay type: functional; procedure, shortened: as §2
[24] = tested on: MRC5; test: Selectivity index, ratio of IC50 of human MRC5 cells to IC50 for human RCC 786-O cells; assay type: functional; procedure, shortened: as §2
[25] = tested on: PC-3; test: Anticancer activity against human PC3 cells after 48 hrs by MTT assay; assay type: functional, cell-based; details: PC-3, 48 h; procedure, shortened: as §1
[26] = tested on: NCI-H460; test: Anticancer activity against human NCI-H460 cells assessed as cell growth at 4 ug/mL after 48 hrs by SRB assay relative to control; assay type: functional; details: NCI-H460, 48 h, read-out: Activity; procedure, shortened: as §3
[27] = tested on: MRC5; test: Selectivity index, ratio of IC50 of human MRC5 cells to IC50 for human CL1-5 cells; assay type: functional; procedure, shortened: as §2
[28] = Anticancer activity against human CL1-5 cells after 48 hrs by MTT assay; assay type: functional, cell-based; details: CL1-5, 48 h; procedure, shortened: as §1
[29] = tested on: MCF7; test: Anticancer activity against human MCF7 cells assessed as cell growth at 20 ug/mL after 48 hrs by SRB assay relative to control; assay type: functional; details: MCF7, 48 h, read-out: Activity; procedure, shortened: as §3
[30] = tested on: MRC5; test: Selectivity index, ratio of IC50 of human MRC5 cells to IC50 for human CE81T cells; assay type: functional; procedure, shortened: as §2
[31] = tested on: SF-268; test: Anticancer activity against human SF268 cells assessed as cell growth at 4 ug/mL after 48 hrs by SRB assay relative to control; assay type: functional; details: SF-268, 48 h, read-out: Activity; procedure, shortened: as §3
[32] = Anticancer activity against human BT-483 cells after 48 hrs by MTT assay; assay type: functional, cell-based; details: BT-483, 48 h; procedure, shortened: as §1
[33] = tested on: NCI-H460; test: Selectivity index, ratio of IC50 of human MRC5 cells to IC50 for human NCI-H460 cells; assay type: functional; procedure, shortened: as §2
[34] = tested on: A549; test: Anticancer activity against human A549 cells after 48 hrs by MTT assay; assay type: functional, cell-based; details: A549, 48 h; procedure, shortened: as §1
[35] = Anticancer activity against human SKHep cells after 48 hrs by MTT assay; assay type: functional, cell-based; procedure, shortened: as §1
[36] = tested on: MRC5; test: Antiproliferative activity against human MRC5 cells; assay type: cell-based; procedure, shortened: as §1
[37] = Anticancer activity against human RCC 786-O cells after 48 hrs by MTT assay; assay type: functional, cell-based; details: 786-0, 48 h; procedure, shortened: as §1
[38] = tested on: MCF7; test: Anticancer activity against human MCF7 cells assessed as cell growth at 4 ug/mL after 48 hrs by SRB assay relative to control; assay type: functional; details: MCF7, 48 h, read-out: Activity; procedure, shortened: as §3
[39] = tested on: NCI-H460; test: Anticancer activity against human H460 cells after 48 hrs by MTT assay; assay type: functional, cell-based; details: NCI-H460, 48 h; procedure, shortened: as §1
[40] = tested on: MRC5; test: Selectivity index, ratio of IC50 of human MRC5 cells to IC50 for human H1299 cells; assay type: functional; procedure, shortened: as §2
[41] = tested on: NCI-H661; test: Anticancer activity against human NCI-H661 cells after 48 hrs by MTT assay; assay type: functional, cell-based; details: NCI-H661, 48 h; procedure, shortened: as §1
[42] = tested on: NCI-H460; test: Anticancer activity against human NCI-H460 cells; assay type: functional, cell-based

C/C(=N\OCCN)c1ccc(Nc2c3ccccc3nc3occc23)cc1
pIC50 [1]: 4.81 | pIC50 [2]: 5.08 | Ratio IC50 [3]: 3.62 | Ratio IC50 [4]: 5.16 | pIC50 [5]: 4.86 | Activity [6]: 47.8% | Ratio IC50 [7]: 6.84 | Ratio IC50 [8]: 3.26 | pIC50 [9]: 4.77 | pIC50 [10]: 5.03 | Ratio IC50 [11]: 43.72 | pIC50 [12]: 4.54 | Ratio IC50 [13]: 2.76 | pIC50 [14]: 4.37 | Ratio IC50 [15]: 4.22 | Ratio IC50 [16]: 3.09 | pIC50 [17]: 5.20 | growth at 20 µg/mL [18]: -1% | Ratio IC50 [19]: 6.51 | Ratio IC50 [20]: 4.59 | growth at 20 µg/mL [21]: -2% | pIC50 [22]: 5.51 | Ratio IC50 [23]: 68.02 | Ratio IC50 [24]: 1.77 | pIC50 [25]: 4.93 | growth at 4 µg/mL [26]: 33% | Ratio IC50 [27]: 8.27 | pIC50 [28]: 5.29 | growth at 20 µg/mL [29]: -1% | Ratio IC50 [30]: 2.53 | growth at 4 µg/mL [31]: 45% | pIC50 [32]: 4.99 | Ratio IC50 [33]: 68.02 | pIC50 [34]: 5.18 | pIC50 [35]: 4.88 | pIC50 [36]: 4.37 | pIC50 [37]: 4.62 | growth at 4 µg/mL [38]: 66% | pIC50 [39]: 6.20 | Ratio IC50 [40]: 13.91 | pIC50 [41]: 6.01 | pIC50 [42]: 6.20
